In ChEMBL document CHEMBL2016521, “Preparation, gram-negative antibacterial activity, and hydrolytic stability of novel siderophore-conjugated monocarbam diols” (ACS Med Chem Lett, 2011):
Values after ≈ are worked out from the molar mass of the structure shown.

Tests used:
Pseudomonas aeruginosa [1] = experiment: Antibacterial activity against Pseudomonas aeruginosa isolate 1091-05; assay type: functional
[2] = Chemical stability of the compound in phosphate buffer at pH 8 assessed as drug degradation at 1 uM after 100 hrs by HPLC analysis; assay type: physicochemical; conditions: read-out: Drug degradation
Outline: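 Hydrolytic β-lactam ring-opening was followed in aqueous buffer at pH 8.0 and 37 °C over a 100 h incubation. The read-out was percent degradation.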

Klebsiella pneumoniae [3] = experiment: Antimicrobial activity against extended spectrum beta-lactamase-producing Klebsiella pneumoniae; assay type: functional
Klebsiella pneumoniae [4] = experiment: Antibacterial activity against Klebsiella pneumoniae 1000-02; assay type: functional
Pseudomonas aeruginosa [5] = experiment: Antibacterial activity against Pseudomonas aeruginosa clinical isolate; assay type: functional
Pseudomonas aeruginosa [6] = experiment: Antibacterial activity against metallo-beta-lactamase producing Pseudomonas aeruginosa; assay type: functional
Citrobacter freundii = experiment: Antimicrobial activity against Citrobacter freundii; assay type: functional
Escherichia coli [7] = experiment: Antimicrobial activity against extended spectrum beta-lactamase-producing Escherichia coli; assay type: functional
Serratia marcescens = experiment: Antimicrobial activity against Serratia marcescens; assay type: functional
[8] = tested on: Stenotrophomonas maltophilia; experiment: Antimicrobial activity against Stenotrophomonas maltophilia; assay type: functional
Escherichia coli [9] = experiment: Antimicrobial activity against CTX-M-positive extended spectrum beta-lactamase-producing Escherichia coli; assay type: functional
Acinetobacter sp. = experiment: Antimicrobial activity against Acinetobacter sp.; assay type: functional
Klebsiella aerogenes = experiment: Antimicrobial activity against Enterobacter aerogenes; assay type: functional
Klebsiella pneumoniae [10] = experiment: Antimicrobial activity against carbapenemase-producing Klebsiella pneumoniae; assay type: functional
Escherichia coli [11] = experiment: Antimicrobial activity against Escherichia coli clinical isolate; assay type: functional
Pseudomonas aeruginosa [12] = experiment: Antibacterial activity against imipenem-sensitive Pseudomonas aeruginosa isolate 1091-05 infected in ip dosed SF-1 mouse assessed as survival of animal administered 0.5 and 4 hrs post infected measured on day 4; assay type: functional; conditions: isolate 1091-05, ip, read-out: PD50
Pseudomonas aeruginosa [13] = experiment: Antibacterial activity against Pseudomonas aeruginosa cystic fibrosis isolate; assay type: functional
Pseudomonas aeruginosa [14] = experiment: Antibacterial activity against Pseudomonas aeruginosa; assay type: functional
Acinetobacter baumannii = experiment: Antibacterial activity against Acinetobacter baumannii AB-3167; assay type: functional
Pseudomonas aeruginosa [15] = experiment: Antibacterial activity against imipenem-sensitive Pseudomonas aeruginosa isolate 1091-05 infected in sc dosed neutropenic-C3H/HeN mouse assessed as mouse survival administered 4 hrs post infection followed by BID dosing for two days measured on day 10; assay type: functional; conditions: isolate 1091-05, sc, read-out: PD50
Klebsiella pneumoniae [16] = experiment: Antimicrobial activity against Klebsiella pneumoniae clinical isolate; assay type: functional
[17] = Plasma protein binding in human; assay type: ADME, cell-free; conditions: read-out: PPB (converted)

Q: With `Cc1cc(Cn2c(-c3cc(=O)c(O)c[nH]3)nn(S(=O)(=O)[N-]C(=O)N3C[C@H](NC(=O)/C(=N\OC(C)(C)C(=O)[O-])c4csc(N)n4)C3=O)c2=O)no1.[Na+].[Na+]` as the molecule, how does the MIC (Pseudomonas aeruginosa [1]) read?
A: Its MIC is 2 µg/mL.

Q: For `C[C@@H](O)[C@H]1C(=O)N2C(C(=O)O)=C(S[C@@H]3CN[C@H](C(=O)N(C)C)C3)[C@H](C)[C@H]12` [MEROPENEM], which degraded at 100 h, 1 µM [2] is on record?
A: Its degraded at 100 h, 1 µM is 50%.

Q: And the MIC50 (Klebsiella pneumoniae [3])?
A: Its MIC50 is 0.06 µg/mL (≈ 0.156 µM).

Q: What about the MIC90 (Klebsiella pneumoniae [3]) of the same molecule?
A: The MIC90 was 32 µg/mL (≈ 83.4 µM).

Q: What about the MIC (Klebsiella pneumoniae [4]) of the same molecule?
A: Its MIC is less than 1 µg/mL.

Q: What about the MIC50 (Pseudomonas aeruginosa [5]) of the same molecule?
A: Its MIC50 is 8 µg/mL (≈ 20.9 µM).

Q: And the MIC90 (Pseudomonas aeruginosa [5])?
A: The MIC90 was greater than 64 µg/mL.

Q: What about the MIC50 (Pseudomonas aeruginosa [6]) of the same molecule?
A: The MIC50 was 8 µg/mL (≈ 20.9 µM).

Q: What about the MIC90 (Pseudomonas aeruginosa [6]) of the same molecule?
A: Its MIC90 is greater than 64 µg/mL.

Q: What about the MIC50 (Citrobacter freundii) of the same molecule?
A: Its MIC50 is 0.06 µg/mL (≈ 0.156 µM).

Q: And the MIC90 (Citrobacter freundii)?
A: Its MIC90 is 0.25 µg/mL (≈ 0.652 µM).

Q: And the MIC50 (Escherichia coli [7])?
A: The MIC50 was 0.06 µg/mL (≈ 0.156 µM).

Q: What about the MIC90 (Escherichia coli [7]) of the same molecule?
A: Its MIC90 is 0.06 µg/mL (≈ 0.156 µM).

Q: And the MIC50 (Serratia marcescens)?
A: The MIC50 was 0.06 µg/mL (≈ 0.156 µM).

Q: What about the MIC90 (Serratia marcescens) of the same molecule?
A: The MIC90 was greater than 64 µg/mL.

Q: And the MIC50 [8]?
A: Its MIC50 is greater than 64 µg/mL.

Q: What about the MIC90 [8] of the same molecule?
A: The MIC90 was greater than 64 µg/mL.

Q: And the MIC50 (Escherichia coli [9])?
A: Its MIC50 is 0.06 µg/mL (≈ 0.156 µM).

Q: And the MIC90 (Escherichia coli [9])?
A: The MIC90 was 0.06 µg/mL (≈ 0.156 µM).

Q: What about the MIC (Pseudomonas aeruginosa [1]) of the same molecule?
A: The MIC was 0.5 µg/mL (≈ 1.3 µM).

Q: And the MIC50 (Acinetobacter sp.)?
A: The MIC50 was 1 µg/mL (≈ 2.61 µM).

Q: What about the MIC90 (Acinetobacter sp.) of the same molecule?
A: The MIC90 was 32 µg/mL (≈ 83.4 µM).

Q: What about the MIC50 (Klebsiella aerogenes) of the same molecule?
A: Its MIC50 is 0.06 µg/mL (≈ 0.156 µM).

Q: What about the MIC90 (Klebsiella aerogenes) of the same molecule?
A: Its MIC90 is 0.25 µg/mL (≈ 0.652 µM).

Q: And the MIC50 (Klebsiella pneumoniae [10])?
A: Its MIC50 is 0.06 µg/mL (≈ 0.156 µM).

Q: What about the MIC90 (Klebsiella pneumoniae [10]) of the same molecule?
A: Its MIC90 is 32 µg/mL (≈ 83.4 µM).

Q: What about the MIC50 (Escherichia coli [11]) of the same molecule?
A: Its MIC50 is 0.06 µg/mL (≈ 0.156 µM).

Q: And the MIC90 (Escherichia coli [11])?
A: Its MIC90 is 0.06 µg/mL (≈ 0.156 µM).

Q: What about the ED50 (Pseudomonas aeruginosa [12]) of the same molecule?
A: The ED50 was 1.3 mg/kg.

Q: And the MIC50 (Pseudomonas aeruginosa [13])?
A: Its MIC50 is 8 µg/mL (≈ 20.9 µM).

Q: What about the MIC90 (Pseudomonas aeruginosa [13]) of the same molecule?
A: The MIC90 was greater than 64 µg/mL.

Q: And the MIC90 (Pseudomonas aeruginosa [14])?
A: The MIC90 was greater than 64 µg/mL.

Q: And the MIC (Acinetobacter baumannii)?
A: The MIC was 0.25 µg/mL (≈ 0.652 µM).

Q: And the ED50 (Pseudomonas aeruginosa [15])?
A: Its ED50 is 1.04 mg/kg.

Q: And the MIC50 (Klebsiella pneumoniae [16])?
A: The MIC50 was 0.06 µg/mL (≈ 0.156 µM).

Q: What about the MIC90 (Klebsiella pneumoniae [16]) of the same molecule?
A: Its MIC90 is 32 µg/mL (≈ 83.4 µM).

Q: For `C=CC1=C(C(=O)O)N2C(=O)[C@@H](NC(=O)/C(=N\OCC(=O)O)c3csc(N)n3)[C@H]2SC1` [CEFIXIME], which fraction unbound [17] is on record?
A: Its fraction unbound is 0.35.

Q: For `CC(C)(C)CCn1c(-c2cc(=O)c(O)c[nH]2)nn(S(=O)(=O)[N-]C(=O)N2C[C@H](NC(=O)/C(=N\OC(C)(C)C(=O)[O-])c3csc(N)n3)C2=O)c1=O.[Na+].[Na+]`, which MIC (Pseudomonas aeruginosa [1]) is on record?
A: Its MIC is 0.5 µg/mL.

Q: For `CC(C)(O/N=C(\C(=O)N[C@H]1CN(C(=O)[N-]S(=O)(=O)n2nc(-c3cc(=O)c(O)c[nH]3)n(C[C@@H]3CCCO3)c2=O)C1=O)c1csc(N)n1)C(=O)[O-].[Na+].[Na+]`, which MIC (Klebsiella pneumoniae [4]) is on record?
A: Its MIC is 0.5 µg/mL.

Q: What about the MIC (Pseudomonas aeruginosa [1]) of the same molecule?
A: The MIC was 0.5 µg/mL.

Q: What about the ED50 (Pseudomonas aeruginosa [12]) of the same molecule?
A: Its ED50 is 2.8 mg/kg.

Q: What about the MIC (Acinetobacter baumannii) of the same molecule?
A: The MIC was 2 µg/mL.

Q: What about the ED50 (Pseudomonas aeruginosa [15]) of the same molecule?
A: Its ED50 is greater than 100 mg/kg.

Q: With `CCN(CC)CCn1c(-c2cc(=O)c(O)c[nH]2)nn(S(=O)(=O)[N-]C(=O)N2C[C@H](NC(=O)/C(=N\OC(C)(C)C(=O)[O-])c3csc(N)n3)C2=O)c1=O.[Na+].[Na+]` as the molecule, how does the MIC (Pseudomonas aeruginosa [1]) read?
A: Its MIC is 1 µg/mL.

Q: With `COCC1=C(C(=O)O)N2C(=O)[C@@H](NC(=O)/C(=N\OC)c3csc(N)n3)[C@H]2SC1` [CEFPODOXIME] as the molecule, how does the fraction unbound [17] read?
A: The fraction unbound was 0.75.

Q: Which MIC (Klebsiella pneumoniae [4]) does the source give for `C[C@H](O)Cn1c(-c2cc(=O)c(O)c[nH]2)nn(S(=O)(=O)[N-]C(=O)N2C[C@H](NC(=O)/C(=N\OC(C)(C)C(=O)[O-])c3csc(N)n3)C2=O)c1=O.[Na+].[Na+]` here?
A: Its MIC is 0.25 µg/mL.

Q: And the MIC (Pseudomonas aeruginosa [1])?
A: The MIC was 0.125 µg/mL.

Q: And the MIC90 (Pseudomonas aeruginosa [14])?
A: The MIC90 was 1 µg/mL.

Q: What about the MIC (Acinetobacter baumannii) of the same molecule?
A: The MIC was 1 µg/mL.

Q: What about the ED50 (Pseudomonas aeruginosa [15]) of the same molecule?
A: Its ED50 is 15.7 mg/kg.

Q: For `CC(C)(O/N=C(\C(=O)N[C@H]1CN(C(=O)[N-]S(=O)(=O)n2nc(-c3cc(=O)c(O)c[nH]3)n(CCCO)c2=O)C1=O)c1csc(N)n1)C(=O)[O-].[Na+].[Na+]`, which MIC (Pseudomonas aeruginosa [1]) is on record?
A: Its MIC is 0.25 µg/mL.

Q: Which MIC (Klebsiella pneumoniae [4]) does the source give for `C[C@@H](O)Cn1c(-c2cc(=O)c(O)c[nH]2)nn(S(=O)(=O)[N-]C(=O)N2C[C@H](NC(=O)/C(=N\OC(C)(C)C(=O)[O-])c3csc(N)n3)C2=O)c1=O.[Na+].[Na+]` here?
A: The MIC was 0.5 µg/mL.

Q: And the MIC (Pseudomonas aeruginosa [1])?
A: Its MIC is 0.125 µg/mL.

Q: What about the ED50 (Pseudomonas aeruginosa [12]) of the same molecule?
A: Its ED50 is less than 1 mg/kg.

Q: What about the MIC90 (Pseudomonas aeruginosa [14]) of the same molecule?
A: The MIC90 was 1 µg/mL.

Q: What about the MIC (Acinetobacter baumannii) of the same molecule?
A: Its MIC is 1 µg/mL.

Q: And the ED50 (Pseudomonas aeruginosa [15])?
A: Its ED50 is 32.7 mg/kg.

Q: Which results are given for `C[C@H]1[C@H](NC(=O)/C(=N\OC(C)(C)C(=O)O)c2csc(N)n2)C(=O)N1S(=O)(=O)O` [AZTREONAM]?
A: MIC50 (Citrobacter freundii): 0.25 µg/mL (≈ 0.574 µM); MIC90 (Citrobacter freundii): 64 µg/mL (≈ 147 µM); MIC50 (Serratia marcescens): 0.5 µg/mL (≈ 1.15 µM); MIC90 (Serratia marcescens): > 64 µg/mL; MIC50 [8]: > 64 µg/mL; MIC90 [8]: > 64 µg/mL; MIC (Pseudomonas aeruginosa [1]): 8 µg/mL (≈ 18.4 µM); MIC50 (Acinetobacter sp.): 32 µg/mL (≈ 73.5 µM); MIC90 (Acinetobacter sp.): > 64 µg/mL; MIC90 (Klebsiella aerogenes): 64 µg/mL (≈ 147 µM); ED50 (Pseudomonas aeruginosa [12]): > 50 mg/kg; MIC (Acinetobacter baumannii): 32 µg/mL (≈ 73.5 µM); ED50 (Pseudomonas aeruginosa [15]): > 200 mg/kg
